The nature of test [1]: Compound was evaluated for mitogenic inhibition against Swiss 3T3 murine fibroblast cells.
Test [2] addresses Gastrin-releasing peptide receptor (Mus musculus, UniProt P21729). As to the kind of experiment: Compound was evaluated for mitogenic inhibition against Swiss 3T3 murine fibroblast cells. In short, it runs like this:
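Swiss 3T3 monolayers grown to confluence, then serum-starved in serum-free DMEM for 48 h. Antagonist added together with 3 nM N-acetyl-GRP-20-27 amide and 23 nM [3H]thymidine. After a further 48 h, cells detached with trypsin/5 mM EDTA and filter-harvested; [3H]thymidine uptake measured. IC50 is the mean of at least two independent experiments.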

Test [3] is described as follows: Compound was evaluated for mitogenic inhibition against Swiss 3T3 murine fibroblast cells. The source holds these as a separate data set.

Non-standard residues stand in square brackets, D forms with d. Residues, ends and D or L forms follow the SMILES beside them. *: point of attachment. NH(2-Me-nonan-4R-yl) = CCCCC[C@H](CC(C)C)N*; NHCH(iBu)2 = CC(C)CC(CC(C)C)N*; X1 = CC(C)CCOC[C@H](CC(C)C)N*; X11 = CCCCC[C@@H](CC(C)C)N*; Leu(ol) = CC(C)C[C@H](N)CO; X10 = CCCOC[C@H](CC(C)C)N*; X12 = CCCC[C@H](CC(C)C)N*; X3 = COC[C@H](CC(C)C)N*; X6 = CCC[C@H](CC(C)C)N*; Piv = CC(C)(C)C(=O)*; X2 = CCCCC(CCCC)N*

Chain of Gastrin-releasing peptide receptor (P21729 whole entry): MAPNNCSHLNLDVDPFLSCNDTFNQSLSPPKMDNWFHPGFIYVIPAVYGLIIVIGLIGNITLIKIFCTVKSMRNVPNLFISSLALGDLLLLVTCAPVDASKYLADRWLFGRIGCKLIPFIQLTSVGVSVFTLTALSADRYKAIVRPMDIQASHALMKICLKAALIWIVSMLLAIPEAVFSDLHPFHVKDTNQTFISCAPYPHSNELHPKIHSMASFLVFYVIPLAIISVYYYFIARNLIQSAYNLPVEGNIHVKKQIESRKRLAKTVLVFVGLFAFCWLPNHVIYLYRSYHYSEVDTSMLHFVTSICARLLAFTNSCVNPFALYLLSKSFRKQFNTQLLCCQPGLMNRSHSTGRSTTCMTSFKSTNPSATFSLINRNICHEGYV

`CCCC[C@H](CC(C)C)NC(=O)[C@H](Cc1cnc[nH]1)NC(=O)CNC(=O)[C@@H](NC(=O)[C@H](C)NC(=O)[C@H](Cc1c[nH]c2ccccc12)NC(=O)[C@H](Cc1cnc[nH]1)NC(C)=O)C(C)C` [2-{2-[2-[2-Acetylamino-3-(3H-imidazol-4-yl)-propionylamino]-3-(1H-indol-3-yl)-propionylamino]-propionylamino}-N-{[2-(3H-imidazol-4-yl)-1-(1-isobutyl-pentylcarbamoyl)-ethylcarbamoyl]-methyl}-3-methyl-butyramide] (Ac-HWAVGH-X12): the IC50 – broadly, the concentration that inhibits the measured activity by half – in test [1] is 3 nM.

The compound `CCCCC(CCCC)NC(=O)[C@H](Cc1cnc[nH]1)NC(=O)CNC(=O)[C@@H](NC(=O)[C@H](C)NC(=O)[C@H](Cc1c[nH]c2ccccc12)NC(=O)[C@H](Cc1cnc[nH]1)NC(C)=O)C(C)C` [2-{2-[2-[2-Acetylamino-3-(3H-imidazol-4-yl)-propionylamino]-3-(1H-indol-3-yl)-propionylamino]-propionylamino}-N-{[1-(1-butyl-pentylcarbamoyl)-2-(3H-imidazol-4-yl)-ethylcarbamoyl]-methyl}-3-methyl-butyramide] (Ac-HWAVGH-X2) came in with an IC50 in test [1] of 11 nM. Take `CCCOC[C@H](CC(C)C)NC(=O)[C@H](Cc1c[nH]cn1)NC(=O)CNC(=O)[C@@H](NC(=O)[C@H](C)NC(=O)[C@H](Cc1c[nH]c2ccccc12)NC(=O)[C@H](Cc1c[nH]cn1)NC(C)=O)C(C)C` [2-{2-[2-[2-Acetylamino-3-(3H-imidazol-4-yl)-propionylamino]-3-(1H-indol-3-yl)-propionylamino]-propionylamino}-N-{[2-(3H-imidazol-4-yl)-1-(3-methyl-1-propoxymethyl-butylcarbamoyl)-ethylcarbamoyl]-methyl}-3-methyl-butyramide] (Ac-HWAVGH-X10): the IC50 in test [2] is 18 nM. With `CC(=O)N[C@@H](Cc1c[nH]cn1)C(=O)N[C@@H](Cc1c[nH]c2ccccc12)C(=O)N[C@@H](C)C(=O)N[C@H](C(=O)NCC(=O)N[C@@H](Cc1c[nH]cn1)C(=O)N[C@H](CO)CC(C)C)C(C)C` [2-{2-[2-[2-Acetylamino-3-(3H-imidazol-4-yl)-propionylamino]-3-(1H-indol-3-yl)-propionylamino]-propionylamino}-N-{[1-(1-hydroxymethyl-3-methyl-butylcarbamoyl)-2-(3H-imidazol-4-yl)-ethylcarbamoyl]-methyl}-3-methyl-butyramide] (Ac-HWAVGH[Leu(ol)]), in test [3], half-maximal inhibition (IC50) was put at 300 nM.

Turning to `CCCCC[C@@H](CC(C)C)NC(=O)[C@H](Cc1cnc[nH]1)NC(=O)CNC(=O)[C@@H](NC(=O)[C@H](C)NC(=O)[C@H](Cc1c[nH]c2ccccc12)NC(=O)[C@H](Cc1cnc[nH]1)NC(C)=O)C(C)C` [2-{2-[2-[2-Acetylamino-3-(3H-imidazol-4-yl)-propionylamino]-3-(1H-indol-3-yl)-propionylamino]-propionylamino}-N-{[2-(3H-imidazol-4-yl)-1-(1-isobutyl-hexylcarbamoyl)-ethylcarbamoyl]-methyl}-3-methyl-butyramide] (Ac-HWAVGH-X11), the IC50 in test [3] came out at 22 nM.

The compound `CCCCC[C@H](CC(C)C)NC(=O)[C@H](Cc1cnc[nH]1)NC(=O)CNC(=O)[C@@H](NC(=O)[C@H](C)NC(=O)[C@H](Cc1c[nH]c2ccccc12)NC(=O)[C@H](Cc1cnc[nH]1)NC(=O)C(C)(C)C)C(C)C` [2-{2-[2-[2-(2,2-Dimethyl-propionylamino)-3-(3H-imidazol-4-yl)-propionylamino]-3-(1H-indol-3-yl)-propionylamino]-propionylamino}-N-{[2-(3H-imidazol-4-yl)-1-(1-isobutyl-hexylcarbamoyl)-ethylcarbamoyl]-methyl}-3-methyl-butyramide] (Piv-HWAVGH-{NH(2-Me-nonan-4R-yl)}) gave an IC50 in test [3] of 0.6 nM. In turn, `COC[C@H](CC(C)C)NC(=O)[C@H](Cc1c[nH]cn1)NC(=O)CNC(=O)[C@@H](NC(=O)[C@H](C)NC(=O)[C@H](Cc1c[nH]c2ccccc12)NC(=O)[C@H](Cc1c[nH]cn1)NC(C)=O)C(C)C` [2-{2-[2-[2-Acetylamino-3-(3H-imidazol-4-yl)-propionylamino]-3-(1H-indol-3-yl)-propionylamino]-propionylamino}-N-{[2-(3H-imidazol-4-yl)-1-(1-methoxymethyl-3-methyl-butylcarbamoyl)-ethylcarbamoyl]-methyl}-3-methyl-butyramide] (Ac-HWAVGH-X3) came in with an IC50 in test [3] of 91 nM. This IC50 lies about 150-fold higher than the previous one. With `CC(=O)N[C@@H](Cc1c[nH]cn1)C(=O)N[C@@H](Cc1c[nH]c2ccccc12)C(=O)N[C@@H](C)C(=O)N[C@H](C(=O)NCC(=O)N[C@@H](Cc1c[nH]cn1)C(=O)N[C@H](COCCC(C)C)CC(C)C)C(C)C` [2-{2-[2-[2-Acetylamino-3-(3H-imidazol-4-yl)-propionylamino]-3-(1H-indol-3-yl)-propionylamino]-propionylamino}-N-({2-(3H-imidazol-4-yl)-1-[3-methyl-1-(3-methyl-butoxymethyl)-butylcarbamoyl]-ethylcarbamoyl}-methyl)-3-methyl-butyramide] (Ac-HWAVGH-X1), it took 32 nM to reach half-maximal inhibition in test [2] (IC50). As for `CCCCC[C@H](CC(C)C)NC(=O)[C@H](Cc1cnc[nH]1)NC(=O)CNC(=O)[C@@H](NC(=O)[C@H](C)NC(=O)[C@H](Cc1c[nH]c2ccccc12)NC(=O)[C@H](Cc1cnc[nH]1)NC(C)=O)C(C)C` [2-{2-[2-[2-Acetylamino-3-(3H-imidazol-4-yl)-propionylamino]-3-(1H-indol-3-yl)-propionylamino]-propionylamino}-N-{[2-(3H-imidazol-4-yl)-1-(1-isobutyl-hexylcarbamoyl)-ethylcarbamoyl]-methyl}-3-methyl-butyramide] (Ac-HWAVGH-{NH(2-Me-nonan-4R-yl)}), in test [3], the IC50 is 4 nM. For the compound `CC(=O)N[C@@H](Cc1cnc[nH]1)C(=O)N[C@@H](Cc1c[nH]c2ccccc12)C(=O)N[C@@H](C)C(=O)N[C@H](C(=O)NCC(=O)N[C@@H](Cc1cnc[nH]1)C(=O)NC(CC(C)C)CC(C)C)C(C)C` [2-{2-[2-[2-Acetylamino-3-(3H-imidazol-4-yl)-propionylamino]-3-(1H-indol-3-yl)-propionylamino]-propionylamino}-N-{[2-(3H-imidazol-4-yl)-1-(1-isobutyl-3-methyl-butylcarbamoyl)-ethylcarbamoyl]-methyl}-3-methyl-butyramide] (Ac-HWAVGH-{NHCH(iBu)2}), the IC50 in test [1] amounted to 8 nM. On to `CCC[C@H](CC(C)C)NC(=O)[C@H](Cc1cnc[nH]1)NC(=O)CNC(=O)[C@@H](NC(=O)[C@H](C)NC(=O)[C@H](Cc1c[nH]c2ccccc12)NC(=O)[C@H](Cc1cnc[nH]1)NC(C)=O)C(C)C` [2-{2-[2-[2-Acetylamino-3-(3H-imidazol-4-yl)-propionylamino]-3-(1H-indol-3-yl)-propionylamino]-propionylamino}-N-{[2-(3H-imidazol-4-yl)-1-(3-methyl-1-propyl-butylcarbamoyl)-ethylcarbamoyl]-methyl}-3-methyl-butyramide] (Ac-HWAVGH-X6), for which, in test [3], the IC50 came to 10 nM.

These data come from BindingDB's records for doi:10.1021/jm00111a027 (Merck Sharp & Dohme Research Laboratories, 1991).
